HNF4A DNA FP: change in binding of human HNF4 alpha to DNA | activity change, % at 10 µM | AID 1224865 | 360,000 compounds, 0.3% hits | HNF4a-FITC DNA binding, fluorescence polarization, 1 h; in the data active means activity change above about 30%, passing the limit was not always enough
NR1D1 modulator: modulators of human Rev-erb alpha DNA binding. P20393. Rev-erbα–FITC-DNA binding, fluorescence polarization, 90 min. activity, % at 10 µM. 370,000 compounds, 0.79% hits. AID 1259318;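 active means activity above about 14%, limit read from the data; passing the limit was not always enough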;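 further: 0% = DMSO wells with 35 nM protein and 100% = DMSO wells with 750 nM protein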
TPT1 inh: blocks Candida albicans tRNA 2'-phosphotransferase | recombinant caTPT1, FP RNA substrate dephosphorylation | inhibition, % at 5 µM | 300,000 compounds, 0.81% hits | AID 1962;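 active means inhibition above the mean of all tested compounds plus 3 SD, set per screening campaign, cut at about 24% in these data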;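 further: plate controls were DMSO alone for no effect and ferristatin control at 100 nM for full effect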
CSN inh: blocks human CSN-mediated cullin deneddylation | inhibition, % at 12.5 µM | Purified CSN, SCF-Nedd8-OG deneddylation, fluorescence polarization | 360,000 compounds, 0.38% hits | AID 651999 | Q92905;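 active means pattern-corrected inhibition above about 35%, with an unprinted fluorescence ratio check between 0.5 and 1.5, limit read from the data, passing the limit was not always enough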;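 further: 0% = enzyme with substrate and 100% = substrate without enzyme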
Target sequence (Q92905 whole entry, looked up, one chain of several): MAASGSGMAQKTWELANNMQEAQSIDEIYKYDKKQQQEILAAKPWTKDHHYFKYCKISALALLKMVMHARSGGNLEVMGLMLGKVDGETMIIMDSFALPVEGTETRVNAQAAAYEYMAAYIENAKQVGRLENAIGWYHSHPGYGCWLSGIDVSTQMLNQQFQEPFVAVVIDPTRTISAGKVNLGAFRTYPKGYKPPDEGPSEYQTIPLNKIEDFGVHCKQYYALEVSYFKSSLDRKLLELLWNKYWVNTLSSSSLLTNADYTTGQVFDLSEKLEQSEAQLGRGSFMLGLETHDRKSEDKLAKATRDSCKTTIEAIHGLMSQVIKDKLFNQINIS
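test system = HEK293T-derived human Csn5 enzyme | amount = 0.24 nM Csn5 enzyme, final concentration | medium = Tris/NaCl/DTT buffer, pH 7.5 | schedule = 90 min reaction at room temperature | signal = FP | evaluation = inhibition of Csn5 cleavage, % | compound dosing = single dose of 12.5 µM compound with 0.25% DMSO | probe or stimulus = 10 nM SCFSkp2-Nedd8OG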
TPT1 inh confirm: TPT1 (C. albicans) inhibition, confirmation. shares compounds with TPT1 inh. recombinant caTPT1, fluorescence polarization, RNase T1 coupled. inhibition, % at 5 µM. 2,400 compounds, 74% hits. AID 2149;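 active means inhibition above the primary screen limit, the mean inhibition of all tested compounds plus 3 SD, cut at about 25% in these data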
RNase T1 counter: counter-screen for TPT1 inhibitors: inhibitors of Aspergillus oryzae RNase T1 | inhibition, % at 5 µM | 2,400 compounds, 83% hits | shares compounds with TPT1 inh | RNase T1 cleavage, fluorescence polarization, 1536-well;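 active means inhibition above the solvent-only control well mean plus 3 SD, limit set per screening run, cut at about 23% in these data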;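 further: plate controls were DMSO wells with enzyme for no effect and wells without RNase T1 for full effect; inhibitors block cleavage so intact labeled substrate keeps polarization high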
Target sequence (P00651 whole entry, looked up): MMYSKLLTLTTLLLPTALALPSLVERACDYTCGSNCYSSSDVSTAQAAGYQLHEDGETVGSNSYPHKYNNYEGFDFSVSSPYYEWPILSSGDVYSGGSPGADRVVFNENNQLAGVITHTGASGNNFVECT
Starred values were filed as active, the others as inactive; x = no result shown. Rows were chosen to be rich in hits. Some 1.7% of all compounds tested hit in one or more screens of this group.

SMILES	HNF4A DNA FP	NR1D1 modulator	TPT1 inh	CSN inh	TPT1 inh confirm	RNase T1 counter
C#C[C@]1(O)CC[C@H]2[C@@H]3CCC4=Cc5nc6nc7ccccc7n6cc5C[C@]4(C)[C@H]3CC[C@@]21C	10	-5	32*	14	33*	44*
C/C(=N\N1CCCCC1c1cccnc1)c1c(O)n(C2CCCCC2)c(=S)[nH]c1=O (stereo not given)	61*	8	82*	7	123*	133*
CN1C2CCC1C(C(=O)Oc1ccccc1)C(c1ccc(Cl)cc1)C2 (stereo not given)	x	8	x	x	x	x
CN1C(=O)C(=Cc2ccc(Sc3ccccc3)o2)C(=O)N(C)C1=S	0	-4	37*	18	24	37*
O=C(N/N=C/c1c(O)n(-c2ccccc2)c(=O)[nH]c1=O)c1ccncc1	7	-2	16	11	x	x
CC(C)C(Br)C(=O)NC(N)=O (stereo not given)	x	-6	x	x	x	x
O=C1CC(=O)N(c2ccccc2)C(=O)N1c1ccccc1	1	0	23	12	x	x
CCN(CC)c1ccc(N=Cc2c(O)n(-c3cc(OC)ccc3OC)c(=O)[nH]c2=O)cc1	13	0	93*	21	76*	88*
C=CCn1c(O)c(/C=C2\C=Nc3ccccc32)c(=O)[nH]c1=O	1	-8	36*	8	13	21
COc1ccc(N2C(=O)CC(=O)NC2=O)cc1	2	-1	3	-1	x	x
Cc1ccc(OCCn2cccc2/C=C2/C(=O)NC(=O)N(Cc3ccco3)C2=O)cc1	-8	-1	25*	29	41*	27*
COc1ccc(N2C(=O)/C(=C/c3ccc(C)o3)C(=O)NC2=S)cc1	15	6	x	28	x	x
COP(=S)(OC)SCn1nnc2ccccc2c1=O	21	-2	x	6	x	x
Cc1cc(/C=C2\C(=O)NC(=O)N(Cc3ccco3)C2=O)c(C)n1-c1ccc(C(=O)O)cc1	-11	-12	25*	11	8	10
NC1C[C@H]1c1ccccc1 (stereo not given in full)	x	0	x	x	x	x
Cn1c(O)c(C=Nc2ccccc2)c(=O)n(C)c1=O	1	0	4	-5	x	x
Cc1ccc(-n2c(O)c(/C=N/NC(=O)c3ccncc3)c(=O)[nH]c2=O)cc1	19	-4	30*	10	47*	56*
CC(C)=CC1C(C(=O)OC(C#N)c2cccc(Oc3ccccc3)c2)C1(C)C (stereo not given)	x	2	x	x	x	x
Cc1ccc(-n2c(O)c(C=Nc3ccc(Br)cn3)c(=O)[nH]c2=O)cc1	0	0	10	0	x	x
Cc1nnc2n1-c1sc(CCC(=O)N3CCOCC3)cc1C(c1ccccc1Cl)=NC2	x	-3	x	x	x	x
CN(C)c1ccc(/C=C/[N+](=O)[O-])cc1	1	-1	51*	-1	73*	90*
FC(F)OC(F)(F)C(F)Cl (stereo not given)	x	-2	x	x	x	x
Fc1ccc2nc(-c3ccc(CN4CCC(n5nnc6ccccc65)CC4)cc3)c(-c3ccccc3)nc2c1	x	2	x	x	x	x
Cc1cc(/C=C2\C(=O)NC(=O)N(Cc3ccccc3Cl)C2=O)c(C)n1-c1ccc(C(=O)O)cc1	-17	-5	60*	20	17	24*
CCOc1cc(/C=C2\C(=O)NC(=O)N(CCc3ccc(F)cc3)C2=O)ccc1O	7	-1	30*	12	39*	20
SMILES	HNF4A DNA FP	NR1D1 modulator	TPT1 inh	CSN inh	TPT1 inh confirm	RNase T1 counter
CSc1ncc(/C=C2/C(=O)NC(=O)N(C3CCCCC3)C2=O)cn1	3	5	32*	6	32*	43*
CCN(CC)CCCN=Cc1c(O)n(CCc2ccc(OC)c(OC)c2)c(=O)[nH]c1=O	3	-2	0	-5	x	x
CN1CC(C#N)C2(O)c3ccccc3CCC2C1 (stereo not given)	3	3	-1	1	x	x
C[C@]12CC[C@H](OC3OC(O)C(O)C(O)C3O)C=C1CCC1C2CC[C@]2(C)[C@@H](c3ccc(=O)oc3)CC[C@]12O (stereo not given in full)	x	-4	x	x	x	x
O=P(/C=C1\OCc2ccccc21)(Oc1ccccc1)Oc1ccccc1	2	-3	x	4	x	x
CC(C)(C)NCC(O)c1cc(Cl)c(N)c(C(F)(F)F)c1 (stereo not given)	x	0	x	x	x	x
O=c1c2ccccc2nc(/C=C/c2ccccc2O)n1-c1ccccc1O	11	0	25*	26	37*	48*
COc1cccc([C@]2(O)CCCC[C@H]2CN(C)C)c1	x	-14	x	x	x	x
COc1cc(N2CCOCC2)ccc1/C=C1\C(=O)NC(=O)N(Cc2ccc3c(c2)OCO3)C1=O	-53	-3	27*	18	46*	65*
Cc1ccc(N2C(=O)NC(=O)/C(=C\c3cc(C)n(-c4ccc(C(=O)O)cc4)c3C)C2=O)cc1	3	-7	15	-3	x	x
COc1cc(N2CCOCC2)ccc1/C=C1\C(=O)NC(=O)N(Cc2cccs2)C1=O	1	6	23	18	x	x
C=CCn1c(=O)c(C=Nc2cccnc2Cl)c(O)n(CCCC)c1=O	8	1	44*	29	13	23*
Cn1c(O)c(/C=N/NC(=O)c2ccncc2)c(=O)n(C)c1=S	14	-1	116*	22	101*	111*
O=C1NC(=S)N(c2ccc(Cl)cc2)C(=O)/C1=C/N1CCN(C(=O)c2ccco2)CC1	16	-4	39*	43*	29*	41*
Cn1c(O)c(/C=C/C=Nc2ccccc2)c(=O)n(C)c1=O	86*	24	104*	56*	111*	118*
Cc1cccc(N2C(=O)NC(=O)/C(=C/c3ccc([N+](=O)[O-])o3)C2=O)c1	x	x	28*	x	17	18
CCCCN1C(=O)NC(=O)/C(=C/c2cnc(SC)nc2)C1=O	-1	-4	8	0	x	x
CCc1ccc(N2C(=O)NC(=O)/C(=C/c3ccsc3)C2=O)cc1	x	x	28*	x	17	24*
CCN(CC)S(=O)(=O)c1ccc(N=Cc2c(O)n(-c3ccccc3)c(=O)[nH]c2=O)cc1	-1	0	20	1	x	x
CN(C)c1ccc(/C=C2\C(=O)NC(=O)N(Cc3ccc(F)cc3)C2=O)cc1	2	-3	29*	7	48*	68*
CCCCn1c(O)c(/C=N/NC(=O)c2ccncc2)c(=O)[nH]c1=S	48*	1	30*	27	20	29*
